Test results as given in the M2OR odorant receptor database.

The molecules below were run against T1, OR1G1 (Homo sapiens) (UniProt P47890). Settings: stereoisomer not certain.
T1 sequence (whole entry): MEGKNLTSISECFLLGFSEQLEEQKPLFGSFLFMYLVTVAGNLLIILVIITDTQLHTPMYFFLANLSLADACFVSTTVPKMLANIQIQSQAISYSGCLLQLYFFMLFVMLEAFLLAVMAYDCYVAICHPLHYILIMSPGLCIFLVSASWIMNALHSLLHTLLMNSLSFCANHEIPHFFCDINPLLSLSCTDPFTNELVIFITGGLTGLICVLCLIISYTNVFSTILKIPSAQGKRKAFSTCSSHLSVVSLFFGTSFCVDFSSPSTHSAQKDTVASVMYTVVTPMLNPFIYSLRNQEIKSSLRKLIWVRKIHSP
In short: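 Assay methods differ from source to source, frequently being transient luciferase assays in mammalian cell lines. For each receptor–molecule pair, the label responsive (active) applies when the original authors judged the measured signal statistically different from baseline, and non-responsive (inactive) applies otherwise.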

Odorant receptor agonist call, inactive:
O=C(O)C=Cc1ccccc1, CC1CCC(C(C)C)C(=O)C1 (centres undefined), CC=CC(=O)C1C(C)=CCCC1(C)C (centres undefined), CC1=CCC2CC1C2(C)C (centres undefined), CCCCCCCCCCC(C)=O, C=CC(C)(O)CCC=C(C)CCC=C(C)C (centres undefined), CCCCCCC(=O)OC, CCCCOC(=O)CCC, CCC=C(C)C(O)CCCCC (centres undefined), CCCCCC(=O)CC, CCCCCCCCCCCC=O, COC1CC2CC1C1CC(C=O)CC21 (centres undefined), CCCCCC(=O)OCC, CSC, CCCCCCCC(=O)[O-].[H+], CCCCCCC(=O)[O-].[H+], CCC(=O)C=CC1C(C)=CCCC1(C)C (centres undefined), COc1nccnc1CC(C)C, CC(C)CCCC(C)(C)O

Odorant receptor agonist call, active:
CCCCCCCCO, CCCCC(O)CCC (centres undefined), c1ccc2scnc2c1, CC=Cc1ccc(OC)cc1, CCCCCCO, Cc1cnccn1, CCCCCCCCCO, CCCCCCCCC(=O)OCC, CCCCCCCCCC(=O)OCC, CCCCCCCC(C)=O, CCCCCC1C(=O)CCC1CC(=O)OC (centres undefined), CCCCCCCC(C)O (centres undefined), CCCCCCCO, CCCCC(CC)CO (centres undefined), c1cscn1
